In ChEMBL document CHEMBL3044975, “Hybrid ubiquinone: novel inhibitor of mitochondrial complex I” (Biochim Biophys Acta, 2002) one finds IC50 data, which are given here for ten molecules.

Broadly, the IC50 is the midpoint of a concentration-inhibition curve.

The target of assay [1] is T1, NADH-ubiquinone oxidoreductase chain 1 (Bos taurus, UniProt P03887). Put plainly: Inhibition of Bos taurus (bovine) mitochondrial complex 1 assessed as reduction in enzyme activity by NADH-DU oxidoreductase assay. In short, it runs like this: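 Bovine heart submitochondrial particles (SMP) at 30 µg protein/ml. 50 µM decyl ubiquinone is the acceptor. SMP are preincubated with the HU for 5 min, then 50 µM NADH is added. NADH oxidation is read at 340 nm, 30 °C. IC50 from two independent experiments.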

Assay [2] deals with T1, NADH-ubiquinone oxidoreductase chain 1. The assay can be described thus: Inhibition of Bos taurus (bovine) mitochondrial complex 1 assessed as reduction in enzyme activity by NADH-DB oxidoreductase assay.

T1 sequence (P03887 whole entry): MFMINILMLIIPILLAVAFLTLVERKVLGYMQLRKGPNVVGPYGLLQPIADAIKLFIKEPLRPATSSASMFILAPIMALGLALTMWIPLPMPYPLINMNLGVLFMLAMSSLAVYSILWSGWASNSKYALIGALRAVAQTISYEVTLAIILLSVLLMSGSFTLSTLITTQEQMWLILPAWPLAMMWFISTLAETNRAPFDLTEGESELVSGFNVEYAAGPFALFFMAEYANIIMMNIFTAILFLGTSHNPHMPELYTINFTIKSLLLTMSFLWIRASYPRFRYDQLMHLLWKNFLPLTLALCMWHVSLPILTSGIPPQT

Take `CCCCCCCCCCC(=O)N(C)CC1=C(C)C(=O)C(OC)=C(OC)C1=O`: the figures for the IC50 in assay [1] and in assay [2] were 6.2 µM and 11.8 µM, respectively.

With `C/C=C(\C)[C@H](O)[C@H](C)/C=C(C)/C=C/C/C(C)=C/Cc1nc(OC)c(OC)c(O)c1C` [PIERICIDIN A], the IC50 in assay [2] came to 0.003 µM.

In the case of `CN(C)C(=O)c1ccc(Oc2ccc(C(C)(C)C)cc2)cc1`, the IC50 in assay [2] was determined as 0.65 µM.

Take `COC1=C(OC)C(=O)C(CN(C)C(=O)c2ccc(Oc3ccc(C(C)(C)C)cc3)cc2)=C(C)C1=O`: the IC50 in assay [1] was 0.088 µM; in assay [2] it was 0.077 µM.

Consider `CCCCc1ccc(Oc2ccc(C(=O)N(C)CC3=C(C)C(=O)C(OC)=C(OC)C3=O)cc2)cc1`, for which the IC50 is 0.84 µM in assay [1] and 0.97 µM in assay [2].

`CCN(CC1=C(C)C(=O)C(OC)=C(OC)C1=O)C(=O)c1ccc(Oc2ccc(C(C)(C)C)cc2)cc1`: the IC50 was determined as 0.63 µM in assay [1] and 0.37 µM in assay [2].

Consider `COC1=C(OC)C(=O)C(CC(=O)N(C)c2ccc(Oc3ccc(C(C)(C)C)cc3)cc2)=C(C)C1=O`, for which the IC50 in assay [1] worked out at 2 µM; in assay [2] it was 1.8 µM.

For `COC1=C(OC)C(=O)C(CCN(C)C(=O)c2ccc(Oc3ccc(C(C)(C)C)cc3)cc2)=C(C)C1=O`, the figures for the IC50 in assay [1] and in assay [2] were 0.76 µM and 0.47 µM, respectively.

Regarding `COC1=C(OC)C(=O)C(CCCCCCN(C)C(=O)c2ccc(Oc3ccc(C(C)(C)C)cc3)cc2)=C(C)C1=O`, the IC50 worked out at 0.61 µM in assay [1] and 1.1 µM in assay [2].

Regarding `COC1=C(OC)C(=O)C(CNC(=O)c2ccc(Oc3ccc(C(C)(C)C)cc3)cc2)=C(C)C1=O`, the IC50 stood at 0.53 µM in assay [1] and 0.34 µM in assay [2].
